# In ChEMBL document CHEMBL2040797, “Synthesis of benzimidazoles bearing oxadiazole nucleus as anticancer agents” (2012):
# Legend:
# Type in all cases: functional
# MDA-MB-231 [1] = assay: Cytotoxicity against human MDA-MB-231 cells after 48 hrs by sulforhodamine B assay; settings: MDA-MB-231, 48 h
# Method in brief: (§1)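 NCI 60-panel screen. Cells were grown in RPMI 1640 with 5% FBS and L-glutamine and plated at 5000–40,000 cells/well according to doubling time. They were preincubated 24 h at 37 °C, 5% CO2, then exposed 48 h to five 10-fold dilutions. Adherent cells were fixed with cold TCA, final 10%; suspension cells were fixed after settling. Cells were stained with 0.4% SRB and read at 515 nm. Tz/C/Ti growth curves gave GI50, TGI and LC50.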
# U-251 = assay: Cytotoxicity against human U251 cells after 48 hrs by sulforhodamine B assay; settings: U-251, 48 h
# Method in brief: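 NCI 60 panel five-dose screen. Cells in RPMI 1640 with 5% FBS and 2 mM L-glutamine, plated at 5000–40,000 cells/well and preincubated 24 h. Compounds were tested at five 10-fold concentrations (0.01–100) for 48 h at 37 °C, 5% CO2. Cells were fixed with TCA and stained with SRB, absorbance 515 nm. GI50, TGI and LC50 were taken from % growth curves against time-zero and control.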
# KM12 = assay: Cytotoxicity against human KM12 cells after 48 hrs by sulforhodamine B assay; settings: KM12, 48 h; method in brief: as §1
# SK-MEL-28 [2] = assay: Growth inhibition of human SK-MEL-28 cells at 10 uM after 48 hrs by sulforhodamine B assay; settings: SK-MEL-28, 48 h, read-out: GI
# Method in brief: (§2)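 NCI-60 single-dose screen. Cells grown in RPMI 1640 with 5% FBS and L-glutamine, plated at 5000–40,000 cells/well by doubling time, and preincubated 24 h at 37 °C, 5% CO2. Compound stocks in DMSO, added at one concentration, then incubated 48 h. Adherent cells fixed with cold TCA (10% final), stained with 0.4% SRB, dye solubilized in 10 mM Tris base, A515 read. Reported as percent growth relative to untreated control.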
# T47D [3] = assay: Cytotoxicity against human T47D cells after 48 hrs by sulforhodamine B assay; method in brief: as §1
# UACC-257 = assay: Growth inhibition of human UACC257 cells at 10 uM after 48 hrs by sulforhodamine B assay; settings: UACC-257, 48 h, read-out: GI; method in brief: as §2
# HT-29 = assay: Growth inhibition of human HT-29 cells at 10 uM after 48 hrs by sulforhodamine B assay; settings: HT-29, 48 h, read-out: GI
# Method in brief: (§3)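 NCI one-dose primary screen at 10 (printed mM) across the 60-line panel. Cells in RPMI 1640 with 5% FBS and 2 mM L-glutamine, plated at 5000–40,000 cells/well and incubated 24 h before dosing. Exposure 48 h at 37 °C, 5% CO2. Adherent cells were fixed with cold TCA, suspension cells fixed after settling. SRB stain, absorbance 515 nm. Reported as percent growth of treated cells relative to control.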
# NCI/ADR-RES = assay: Cytotoxicity against human NCI/ADR-RES cells after 48 hrs by sulforhodamine B assay; method in brief: as §1
# SK-MEL-5 = assay: Growth inhibition of human SK-MEL-5 cells at 10 uM after 48 hrs by sulforhodamine B assay; settings: SK-MEL-5, 48 h, read-out: GI; method in brief: as §2
# A498 = assay: Growth inhibition of human A498 cells at 10 uM after 48 hrs by sulforhodamine B assay; settings: A498, 48 h, read-out: GI; method in brief: as §3
# M14 = assay: Cytotoxicity against human M14 cells after 48 hrs by sulforhodamine B assay; settings: M14, 48 h; method in brief: as §1
# RPMI-8226 = assay: Growth inhibition of human RPMI8226 cells at 10 uM after 48 hrs by sulforhodamine B assay; settings: RPMI-8226, 48 h, read-out: GI; method in brief: as §3
# SK-MEL-28 [4] = assay: Cytotoxicity against human SK-MEL-28 cells after 48 hrs by sulforhodamine B assay; settings: SK-MEL-28, 48 h; method in brief: as §1
# K562 = assay: Growth inhibition of human K562 cells at 10 uM after 48 hrs by sulforhodamine B assay; settings: K562, 48 h, read-out: GI; method in brief: as §3
# CAKI-1 = assay: Growth inhibition of human Caki1 cells at 10 uM after 48 hrs by sulforhodamine B assay; settings: CAKI-1, 48 h, read-out: GI; method in brief: as §3
# [5] = Growth inhibition of human Hs 578T cells at 10 uM after 48 hrs by sulforhodamine B assay; settings: read-out: GI; method in brief: as §3
# HCT-15 = assay: Growth inhibition of human HCT15 cells at 10 uM after 48 hrs by sulforhodamine B assay; settings: HCT-15, 48 h, read-out: GI; method in brief: as §3
# OVCAR-8 = assay: Growth inhibition of human OVCAR8 cells at 10 uM after 48 hrs by sulforhodamine B assay; settings: OVCAR-8, 48 h, read-out: GI; method in brief: as §3
# SF-295 = assay: Growth inhibition of human SF295 cells at 10 uM after 48 hrs by sulforhodamine B assay; settings: SF-295, 48 h, read-out: GI; method in brief: as §3
# EKVX = assay: Growth inhibition of human EKVX cells at 10 uM after 48 hrs by sulforhodamine B assay; settings: read-out: GI; method in brief: as §3
# NCI-H23 = assay: Growth inhibition of human NCI-H23 cells at 10 uM after 48 hrs by sulforhodamine B assay; settings: NCI-H23, 48 h, read-out: GI; method in brief: as §3
# UO-31 = assay: Growth inhibition of human UO31 cells at 10 uM after 48 hrs by sulforhodamine B assay; settings: UO-31, 48 h, read-out: GI; method in brief: as §2
# MDA-MB-468 = assay: Growth inhibition of human MDA-MB-468 cells at 10 uM after 48 hrs by sulforhodamine B assay; settings: MDA-MB-468, 48 h, read-out: GI; method in brief: as §3
# SK-OV-3 = assay: Growth inhibition of human SKOV3 cells at 10 uM after 48 hrs by sulforhodamine B assay; settings: SK-OV-3, 48 h, read-out: GI; method in brief: as §2
# HOP-92 = assay: Growth inhibition of human HOP92 cells at 10 uM after 48 hrs by sulforhodamine B assay; settings: HOP-92, 48 h, read-out: GI; method in brief: as §3
# PC-3 = assay: Growth inhibition of human PC3 cells at 10 uM after 48 hrs by sulforhodamine B assay; settings: PC-3, 48 h, read-out: GI; method in brief: as §3
# MDA-MB-231 [6] = assay: Growth inhibition of human MDA-MB-231 cells at 10 uM after 48 hrs by sulforhodamine B assay; settings: MDA-MB-231, 48 h, read-out: GI; method in brief: as §3
# T47D [7] = assay: Growth inhibition of human T47D cells at 10 uM after 48 hrs by sulforhodamine B assay; settings: read-out: GI; method in brief: as §2
# [8] = read-out: LC50 (the source's name)
smiles,measurement,setting,value
O=C(CCc1nnc(-c2ccc(Cl)cc2Cl)o1)c1nc2ccccc2[nH]1,GI50,MDA-MB-231 [1],2.68 µM
same,TGI,MDA-MB-231 [1],42.6 µM
same,CC50,MDA-MB-231 [1]; [8],100 µM
same,GI50,U-251,10.9 µM
same,TGI,U-251,77.6 µM
same,CC50,U-251; [8],100 µM
same,GI50,KM12,3.16 µM
same,TGI,KM12,11 µM
same,CC50,KM12; [8],100 µM
same,inhibition of growth at 10 µM,SK-MEL-28 [2],17.3%
same,GI50,T47D [3],3.34 µM
same,TGI,T47D [3],60 µM
same,CC50,T47D [3]; [8],100 µM
same,inhibition of growth at 10 µM,UACC-257,21.4%
same,inhibition of growth at 10 µM,HT-29,90.6%
same,GI50,NCI/ADR-RES,5.4 µM
same,TGI,NCI/ADR-RES,100 µM
same,CC50,NCI/ADR-RES; [8],100 µM
same,inhibition of growth at 10 µM,SK-MEL-5,33%
same,inhibition of growth at 10 µM,A498,41.6%
same,GI50,M14,5.86 µM
same,TGI,M14,31.5 µM
same,CC50,M14; [8],100 µM
same,inhibition of growth at 10 µM,RPMI-8226,69.1%
same,GI50,SK-MEL-28 [4],12.7 µM
same,TGI,SK-MEL-28 [4],42.7 µM
same,CC50,SK-MEL-28 [4]; [8],100 µM
same,inhibition of growth at 10 µM,K562,97.8%
same,inhibition of growth at 10 µM,CAKI-1,40.2%
same,inhibition of growth at 10 µM,[5],17.7%
same,inhibition of growth at 10 µM,HCT-15,18.5%
same,inhibition of growth at 10 µM,OVCAR-8,42.8%
same,inhibition of growth at 10 µM,SF-295,40.5%
same,inhibition of growth at 10 µM,EKVX,39%
same,inhibition of growth at 10 µM,NCI-H23,38.1%
same,inhibition of growth at 10 µM,UO-31,48%
same,inhibition of growth at 10 µM,MDA-MB-468,102%
same,inhibition of growth at 10 µM,SK-OV-3,35.2%
same,inhibition of growth at 10 µM,HOP-92,93.3%
same,inhibition of growth at 10 µM,PC-3,46.9%
same,inhibition of growth at 10 µM,MDA-MB-231 [6],61.7%
same,inhibition of growth at 10 µM,T47D [7],48%
